High-throughput results from PubChem.
In the library only some 1.5% were active in any assay of this set; here they are far more common.
PPC-1+TRAIL kill = compounds killing PPC-1 cancer cells with TRAIL present, primary screen, TRAIL potentiator project, ATPLite luminescence, uHTS; PPC-1 cells + TRAIL, ATPLite viability luminescence; cell killing (% activity), % at 4 µM or 5 µM; actives 0.41% (n = 220,000);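 active = cell killing above 50% in the first pass at 4 µM, then a duplicate retest at 5 µM averaging 50% or more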
Lipid droplet = inhibitors of hepatocyte lipid droplet formation, primary screen, imaging, high-throughput imaging, BODIPY stain | AML12 mouse hepatocytes, oleate lipid droplets | inhibition, % at 6.5 µM | actives 0.4% (n = 240,000);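 active = lipid droplet intensity inhibited by at least 50%, with more than 500 cells counted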
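Material – mouse AML12 hepatocyte cell line, fixed after treatment · Compound dosing – one dose, 6.5 µM compound · Times – compound with oleate, overnight · Measured by – Image-based BODIPY and DAPI two-channel analysis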
Platelet DG rel = inhibitors of platelet dense granule secretion, primary screen, cell-based, MLPCN, human platelets | human platelet-rich plasma, SFLLRN dense granule ATP release, luminescence | inhibition, %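 (compounds screened at 7.5 µM in platelet-rich plasma)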 | actives 0.22% (n = 300,000) | AID 1663, 2009;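 active = mean replicate score, as percent of positive control, at or above 50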
STAT1 blocker = STAT1 signaling inhibitors, primary screen, cell-based, HTS, luciferase reporter. AID 920, 2007. actives 0.35% (n = 200,000). NIH 3T3 STAT1-luciferase reporter, IFN-gamma, luminescence. inhibition, % at 5.5 µM;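 active = inhibition above a set limit, the mean inhibition across all tested compounds plus 3 SD, cut at about 34% in these data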
STAT3 inh = IL-6 driven STAT3 reporter inhibitors, primary screen, U3A cells, luciferase, luminescence, MLSCN library; actives 0.89% (n = 190,000); IL-6 STAT3-luciferase reporter; host cell line lacks STAT1; inhibition, % at 5.5 µM;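 active = inhibition above the mean inhibition across all screened compounds plus 3 SD, cut at about 44% in these data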
TAG inh = inhibitors of triacylglycerol accumulation, primary screen, cell-based, uHTS, fluorescence, H9c2 | actives 0.66% (n = 230,000) | inhibition, % at 12.5 µM | H9c2 cells, Nile Red lipid (TAG) fluorescence; cells loaded with 200 µM oleic acid;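 active = pattern-corrected inhibition of lipid staining of at least 50% with the nuclear-stain viability signal not falling by more than 50%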
PPC-1 tox = cytotoxicity in PPC-1 cells, confirmation, cytotoxicity control for TRAIL apoptosis potentiator project, cell-based, ATP content luminescence; shares compounds with PPC-1+TRAIL kill; PPC-1 viability, ATPlite luminescence, overnight; cytotoxicity, % at 5 µM; actives 50% (n = 1,200);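 active = reconfirmed compounds whose average cytotoxicity reaches 50% or more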
A number is an active result; i = inactive; nt = not tested or not shown.

SMILES	PPC-1+TRAIL kill	Lipid droplet	Platelet DG rel	STAT1 blocker	STAT3 inh	TAG inh	PPC-1 tox
Cn1c(N)c(C(=O)N2CCN(c3ccccc3)CC2)c(=O)n(C)c1=O	nt	nt	nt	nt	nt	i	nt
Cc1ccc2c(c1)N(C(=O)CCC(=O)NCCCN1CCN(C)CC1)CCO2	nt	i	i	nt	nt	i	nt
Oc1ccccc1N=Nc1ccccc1O	i	i	i	i	i	nt	i
COc1ccc(-c2cc(-c3ccccc3)nc(SCC(=O)Nc3ncc(C)s3)c2C#N)cc1	i	i	i	i	i	nt	nt
CC1CC(=O)Nc2ccccc2N1C(=O)Nc1ccc(F)cc1 (stereo unspecified)	i	i	i	nt	nt	i	i
CC1(C(=O)NS(=O)(=O)c2cccc(C#N)c2)CCN1C(=O)CCC1CCCC1 (stereo unspecified)	nt	nt	nt	nt	nt	i	nt
O=c1[nH]cnc2scc(-c3ccc(-c4ccccc4)cc3)c12	58	i	i	i	i	i	60
Cc1ccc(-n2ncc3c(SCc4cccc(C)c4)ncnc32)cc1	i	i	i	i	i	nt	nt
CCOC(=O)N1CCN(Cc2nc3c(c(=O)n(C)c(=O)n3C)n2Cc2cccc(C)c2)CC1	i	nt	i	i	i	i	nt
O=C(Nc1ccccc1C(=O)N1CCCC1)c1cccc(S(=O)(=O)N2CCCCC2)c1	i	i	i	i	i	nt	i
COc1ccc(C(=O)Sc2nncc3ccccc23)cc1	i	i	i	i	i	i	i
CC(=O)N1CCN(c2ccccc2NC(=O)COc2ccc(Cl)cc2Cl)CC1	i	i	i	i	i	i	i
COc1cccc(/C=C/C(=O)Nc2cccc(C(C)=O)c2)c1OC	i	i	i	i	i	i	nt
CN(C)S(=O)(=O)c1ccc(C(=O)Nc2cccc(C(=O)O)c2)cc1	i	i	i	i	i	i	i
CCCNC(=O)C1(C)CCCN(C(=O)COc2ccc(C(C)(C)C)cc2)C1 (stereo unspecified)	nt	nt	nt	nt	nt	i	nt
CC12CCC(O)CC1=CCC1C2CCC2(C)C(c3ccn[nH]3)CCC12 (stereo unspecified)	nt	nt	nt	nt	nt	i	nt
O=C(NCc1ccccc1Cl)c1csc(COCCO)n1	nt	nt	nt	nt	nt	i	nt
Cc1ccc(-n2c(-c3ccc(Br)cc3)c[n+]3c2CCc2ccc4cccnc4c2-3)cc1	i	nt	i	39.0	74.6	nt	i
Nc1c(-c2ccccc2)cnc2cc(-c3ccccc3)nn12	53	i	i	i	i	i	60
Cc1onc(-c2ccccc2)c1C(=O)OCC(=O)c1ccc(F)cc1	nt	nt	nt	nt	nt	i	nt
COC(=O)c1ccc2nc(NC(=O)C(C)(C)C)sc2c1	85.3	i	i	73.8	99.7	i	86.2
COc1cc([N+](=O)[O-])ccc1N/C=C/C(=O)c1cccs1	89.1	nt	i	46.8	72.9	nt	90.5
Cc1ccc(N/C(N)=N/c2nc(C)cc(N3CCCCC3)n2)c(C)c1	i	i	i	36	i	i	i
COc1ccc(-c2cc(=O)c3cc(O)ccc3o2)cc1	i	i	i	i	nt	nt	i
C[C@@H]1CN([C@H](C)CO)C(=O)c2cc(C3=CCCCC3)cnc2O[C@@H]1CN(C)Cc1ccccc1C(=O)O	nt	nt	nt	nt	nt	i	nt
SMILES	PPC-1+TRAIL kill	Lipid droplet	Platelet DG rel	STAT1 blocker	STAT3 inh	TAG inh	PPC-1 tox
CC1CN(C(=O)c2ccc3c(c2)OCO3)CC(C)O1 (stereo unspecified)	i	i	i	i	i	i	i
CN1/C(=C\C=C2/C(=O)Oc3ccccc3C2=O)C(C)(C)c2ccccc21	i	i	i	i	i	nt	nt
CCc1nc2ccc(C(=O)NCCCn3ccnc3)cn2c1N(C)Cc1nccs1	nt	nt	nt	nt	nt	i	nt
Cc1cc(C(=O)COC(=O)c2cccnc2Cl)c(C)n1CC1CCCO1 (stereo unspecified)	79	i	i	80	88	i	77
O=C(/C=C/c1ccccc1)c1c[nH]c2ccccc12	61.0	i	i	nt	nt	i	66.1
C/C(=N\NC(=O)c1n[nH]c2c1CCC2)c1cccs1	67.9	i	i	nt	nt	i	67.4
CCN1C(=O)/C(=C2\SC(N3CCOCC3)=NC2=O)c2ccccc21	nt	i	i	nt	nt	nt	nt
COC(=O)c1nc2ccc(N3CCOCC3)cc2c(C)c1C(=O)OC	i	i	nt	i	i	i	i
Cc1ccc(C(=O)Nc2ccc3c(c2)OCCO3)o1	62.0	i	i	i	i	nt	58.7
O=c1c(Cl)c(N2CCOCC2)cnn1-c1nc2ccccc2[nH]1	i	i	i	i	i	i	i
O=C(CCN1C(=O)c2ccccc2C1=O)Oc1ccc2ccccc2c1	i	nt	i	i	i	i	nt
c1ccc(COc2ccc(OCCn3cncn3)cc2)cc1	i	i	i	i	i	i	i
Cn1c(C(=O)O)c(CC(=O)Nc2ccc3c(c2)OCCO3)c2ccccc21	i	nt	i	i	i	i	nt
CN1CCN(NC(=O)c2cc(-c3cccc(Cl)c3)nc3ccccc23)CC1	i	i	i	i	i	i	nt
CC(=O)Nc1ccc(S(=O)(=O)NCCC(=O)N2CCc3ccccc32)cc1	nt	i	i	nt	nt	nt	nt
O=C(/C=C/c1cn(-c2ccccc2)nc1-c1cccnc1)c1ccco1	i	i	i	i	i	i	nt
N=c1n(CCN2CCCC2)c2ccccc2n1CC(O)c1ccc(Cl)c(Cl)c1 (stereo unspecified)	i	i	i	i	i	nt	i
CC(C)c1ccc(Nc2nnc(SCC(=O)Nc3ncc(S(=O)(=O)c4ccc([N+](=O)[O-])cc4)s3)s2)cc1	64	i	i	i	i	i	65
O=C(Nc1nc(-c2cccs2)cs1)c1ccc(Cl)cc1	i	i	i	i	i	i	nt
COc1ccc(C(=O)Nc2sc3c(c2C#N)CCN(C(C)=O)C3)cc1	i	i	i	i	i	i	nt
CCCCN1C=CC(=C2C(=O)c3ccccc3C2=O)C=C1	95.6	i	i	94.5	112.2	nt	95.9
Cc1ccc([C@H]2C[C@@H](O)[C@H](n3cc(C4CC4)nn3)CN2C(=O)C2CCCCC2)cc1	nt	nt	nt	nt	nt	i	nt
Cc1cc(C(=O)COC(=O)c2ccccc2Br)c(C)n1CC1CCCO1 (stereo unspecified)	80	i	i	nt	nt	i	76
Cc1csc(NC(=O)CCS(=O)(=O)c2ccc(Br)cc2)n1	i	i	i	i	i	i	i
CCS/C(N)=N/N=C/c1cc(C)ccc1O	62.2	i	i	i	i	i	63.5
SMILES	PPC-1+TRAIL kill	Lipid droplet	Platelet DG rel	STAT1 blocker	STAT3 inh	TAG inh	PPC-1 tox
CN(C)C(=O)C1C2NC(=S)N(c3ccccc3)C1(C)Oc1ccccc12 (stereo unspecified)	i	i	i	i	i	i	nt
COc1cccc(OCCNC(=O)c2ccc(C)cc2)c1	nt	i	i	nt	nt	nt	nt
CC(/C=N/NC(=O)c1ccco1)=C\c1ccccc1	63.4	i	i	i	i	i	63.1
COc1cccc2sc(Nc3nc(-c4ccccn4)cs3)nc12	i	nt	i	i	i	i	i
CCN1C(=O)CC(Sc2ccccc2N)C1=O (stereo unspecified)	i	i	i	i	i	i	i
Cc1ccc(Cn2ncc(Cl)c(Cl)c2=O)cc1	i	i	i	i	i	nt	nt
CC(C)(C)C(=O)OCc1ccc(C2=CC(=O)CC(C)(C)C2=O)cc1	nt	nt	nt	nt	nt	i	nt
O=C(C=Cc1ccccc1)c1c[nH]c2ccccc2c1=O	nt	nt	nt	nt	nt	i	nt
Nc1nc(Nc2ccc(Cl)cc2)nc2ccccc12	78.8	i	72.5	i	62.5	nt	79.9
